Experiments:
[1] = system: Y16141 cells transformed with pVTL260 plasmid; assay: Yeast cell morphology, knockout yeast transformed with plasmid alone; type: cell-based, S. cerevisiae; settings: 25 μM inhibitor
Summary of the method: (§1)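 DDI1-knockout Y16141 carried pVTL260, either alone or encoding full-length Ddi1 orthologs, introduced by lithium acetate transformation. Grown 24 h at 30°C in selective minimal medium with or without 25 μM inhibitor. Morphology examined by phase-contrast microscopy at ×100, with images captured digitally. Fraction of cells with greatly enlarged morphology was recorded.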

[2] = target: T1, human Ddi1 (Homo sapiens, UniProt Q8WTU0); assay: Proteinase inhibitor assay; type: cell-based; settings: for inhibition at 25 µM: read-out: Y16141 human, Inhibition at 25 μM (%)
T1 sequence (Q8WTU0 1-396): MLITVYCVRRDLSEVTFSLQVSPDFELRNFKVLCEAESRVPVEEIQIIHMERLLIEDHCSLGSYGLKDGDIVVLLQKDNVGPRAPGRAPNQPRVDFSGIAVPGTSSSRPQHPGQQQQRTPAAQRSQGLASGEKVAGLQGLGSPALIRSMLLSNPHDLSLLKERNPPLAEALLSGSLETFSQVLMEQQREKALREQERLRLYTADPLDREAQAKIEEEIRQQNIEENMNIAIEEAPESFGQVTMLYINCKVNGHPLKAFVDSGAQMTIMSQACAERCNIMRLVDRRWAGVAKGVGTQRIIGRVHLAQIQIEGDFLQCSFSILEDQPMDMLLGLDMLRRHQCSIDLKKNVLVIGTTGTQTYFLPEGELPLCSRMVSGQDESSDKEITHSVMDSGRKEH
Summary of the method: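 Yeast DDI1-knockout Y16141 (BY4742 derivative) carrying the human Ddi1 ortholog in pVTL260, grown in selective minimal medium. Cultures shaken 48 h at 30°C to A600 ~2 with or without inhibitor (25 μM, or titrated). Supernatant protein measured against a BSA standard and expressed per mg dried-pellet weight. IC50 from a 4-parameter logistic fit. Means ± se, n=6.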

[3] = target: T2, Leishmania Ddi1 (Leishmania major, UniProt I7HUG0); assay: Proteinase inhibitor assay; type: cell-based, L. major; settings: for inhibition at 25 µM: read-out: Y16141 Leishmania, Inhibition at 25 μM (%)
T2 sequence (I7HUG0 148-390): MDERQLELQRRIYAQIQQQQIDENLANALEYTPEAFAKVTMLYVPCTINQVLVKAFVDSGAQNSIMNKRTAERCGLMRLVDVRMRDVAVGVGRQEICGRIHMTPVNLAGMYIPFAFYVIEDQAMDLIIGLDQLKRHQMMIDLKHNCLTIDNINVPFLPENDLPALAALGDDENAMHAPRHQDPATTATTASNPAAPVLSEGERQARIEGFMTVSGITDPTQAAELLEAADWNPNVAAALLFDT

[4] = system: L. amazonensis; settings: read-out: IC50, inhibition of cellular growth and multiplication with L. amazonensis; parasites in culture; cited from earlier work
[5] = system: Y16141 cells expressing human ortholog of Ddi1; assay: Yeast cell morphology, Y16141 with human Ddi1 construct; type: cell-based, S. cerevisiae; settings: 25 μM inhibitor; yeast transformed to express the human ortholog of Ddi1
Summary of the method: as §1

[6] = system: wild-type S. cerevisiae BY4742; assay: Proteinase inhibitor assay; type: cell-based; settings: Saccharomyces cerevisiae, read-out: BY4742, inhibition at 25 μM (%)
Summary of the method: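 Wild-type BY4742 colony precultured overnight at 30°C in selective minimal medium, then shaken 48 h at 30°C to A600 ~2 with or without 25 μM inhibitor. Cells pelleted by centrifugation. Supernatant protein measured by RC DC assay with BSA standard and expressed as mg secreted per mg dry weight of pellet dried at 100°C. n=6.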

[7] = system: Y16141 cells expressing Saccharomyces Ddi1; assay: Yeast cell morphology, Y16141 with Saccharomyces Ddi1 construct; type: cell-based, S. cerevisiae; settings: 25 μM inhibitor, 24 h
Summary of the method: as §1

[8] = target: T3, S. cerevisiae Ddi1 (Saccharomyces cerevisiae, UniProt P40087); assay: Proteinase inhibitor assay; type: cell-based; settings: for inhibition at 25 µM: read-out: Y16141 Ddi1, Inhibition at 25 μM (%)
T3 sequence (P40087 1-428): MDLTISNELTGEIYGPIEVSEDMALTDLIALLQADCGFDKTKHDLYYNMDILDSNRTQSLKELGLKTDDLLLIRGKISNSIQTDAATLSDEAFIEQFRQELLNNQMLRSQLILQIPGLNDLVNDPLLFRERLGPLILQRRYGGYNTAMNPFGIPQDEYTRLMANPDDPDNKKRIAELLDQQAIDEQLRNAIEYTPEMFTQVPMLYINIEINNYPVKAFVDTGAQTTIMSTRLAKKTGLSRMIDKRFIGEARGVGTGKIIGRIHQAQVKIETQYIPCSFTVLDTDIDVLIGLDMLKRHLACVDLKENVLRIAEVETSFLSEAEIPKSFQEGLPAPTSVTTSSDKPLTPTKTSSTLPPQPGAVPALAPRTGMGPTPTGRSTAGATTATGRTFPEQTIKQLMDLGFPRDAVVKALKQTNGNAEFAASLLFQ
Summary of the method: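 S. cerevisiae Ddi1 was expressed from pVTL260 in DDI1-knockout Y16141, transformed by lithium acetate. Colony precultured overnight at 30°C in selective minimal medium, then shaken 48 h at 30°C to A600 ~2 with or without inhibitor (25 μM, or a titration).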

[9] = system: L. major; settings: read-out: IC50, growth inhibition in L. major; parasites in culture; cited from earlier work
[10] = system: Y16141 cells expressing L. major Ddi1 ortholog; assay: Yeast cell morphology, Y16141 with Leishmania Ddi1 construct; type: cell-based, S. cerevisiae; settings: 25 μM inhibitor, 24 h
Summary of the method: as §1

[11] = system: L. infantum; settings: cited from earlier work
[12] = system: Leishmania donovani; settings: cited from earlier work

SMILES	effect on cell morphology [1]	inhibition at 25 µM [2]	IC50 [3]	inhibition at 25 µM [3]	IC50 [4]	effect on cell morphology [5]	inhibition at 25 µM [6]	cells with greatly enlarged morphologies (% of cells) [7]	IC50 [8]	inhibition at 25 µM [8]	IC50 [9]	IC50 [2]	Hill slope factor ([3]; Y16141 expressing the L. major Ddi1 ortholog, Eq. 1 fit)	cells with greatly enlarged morphologies (% of cells) [10]	sensitivity of L. infantum [11]	sensitivity of Leishmania donovani [12]
CC(C)CN(C[C@@H](O)[C@H](Cc1ccccc1)NC(=O)O[C@H]1CCOC1)S(=O)(=O)c1ccc(N)cc1 [Amprenavir]	no effects	9%	5.7 ± 0.7 µM	100%	62 µM	no effects	91%	~75 % of cells	2.8 ± 0.2 µM	95%	–	–	–	–	–	–
CC(C)(C)NC(=O)[C@@H]1CN(Cc2cccnc2)CCN1C[C@@H](O)C[C@@H](Cc1ccccc1)C(=O)N[C@H]1c2ccccc2C[C@H]1O [Indinavir]	–	38%	3 ± 0.2 µM	100%	–	–	36%	–	–	24%	8 µM	–	–	–	–	–
Cc1cccc(C)c1OCC(=O)N[C@@H](Cc1ccccc1)[C@@H](O)C[C@H](Cc1ccccc1)NC(=O)[C@H](C(C)C)N1CCCNC1=O [Lopinavir]	–	0%	56 ± 4 µM	38%	16 µM	–	6%	–	–	6%	–	–	–	–	–	–
Cc1c(O)cccc1C(=O)N[C@@H](CSc1ccccc1)[C@H](O)CN1C[C@H]2CCCC[C@H]2C[C@H]1C(=O)NC(C)(C)C [Nelfinavir]	no effects	97%	0.44 ± 0.03 µM	100%	15 µM	no effects	50%	–	–	40%	–	3.4 ± 0.4 µM	0.72 ± 0.04	~95 % of cells	tens of micromolar range	tens of micromolar range
CC(C)c1nc(CN(C)C(=O)N[C@H](C(=O)N[C@@H](Cc2ccccc2)C[C@H](O)[C@H](Cc2ccccc2)NC(=O)OCc2cncs2)C(C)C)cs1 [Ritonavir]	–	3%	–	22%	–	–	1%	–	–	0%	–	–	–	–	–	–
CC(C)(C)NC(=O)[C@@H]1C[C@@H]2CCCC[C@@H]2CN1C[C@@H](O)[C@H](Cc1ccccc1)NC(=O)[C@H](CC(N)=O)NC(=O)c1ccc2ccccc2n1 [Saquinavir]	–	18%	2.8 ± 0.3 µM	100%	–	–	31%	–	–	24%	7 µM	–	–	–	–	–
CCC[C@@]1(CCc2ccccc2)CC(O)=C([C@H](CC)c2cccc(NS(=O)(=O)c3ccc(C(F)(F)F)cn3)c2)C(=O)O1 [Tipranavir]	–	90%	2.9 ± 0.2 µM	97%	–	–	58%	–	–	86%	–	1.5 ± 0.2 µM	–	–	–	–

— publication PMC3739880 (The FASEB Journal, 2011)
